Measured values as given in ChEMBL document CHEMBL1139827, “Synthesis and pharmacological profile of serofendic acids A and B” (Bioorg Med Chem, 2007).
Active and inactive are the calls of the source. No cut-off for these calls is given here.

Columns and labels:
[1] = system: Cerebral cortex; experiment: Protective effect against glutamate-induced neurotoxicity in fetal rat cerebral cortex at 1 uM after 24 hrs; assay type: functional, tissue-based
How it was run: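 Primary cortical neurons from fetal Wistar rats (17–19 days gestation), used after 11–15 days in vitro; cytosine arabinoside 10 µM added at day 6. Compound present 1 h before, during and 24 h after 10 min exposure to 500 µM Glu. Viability by trypan blue exclusion (>200 cells/coverslip, five coverslips), % unstained cells; means ± SEM.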

[2] = Cmax in Sprague-Dawley rat at 5 mg/kg, po; assay type: ADME, organism-based; set-up: dose 5 mg/kg, route oral; conditions: in vivo
How it was run: (§1)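 Fasted SD rats (n = 3) dosed orally at 5 mg/kg, 1 mg/ml in 0.5% methyl cellulose. Plasma sampled at 0.25, 0.5, 1, 2, 4, 6 and 8 h. Plasma (0.1 ml) deproteinized with MeOH/HClO4 (500:1, 0.2 ml), spun 12,000 rpm for 5 min, filtered. Bioavailability set against the 1 mg/kg iv dosing.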

[3] = Half life in Sprague-Dawley rat at 5 mg/kg, po; assay type: ADME, organism-based; set-up: dose 5 mg/kg, route oral; conditions: in vivo; how it was run: as §1
[4] = Total clearance in Sprague-Dawley rat at 1 mg/kg, iv; assay type: ADME, organism-based; set-up: dose 1 mg/kg, route intravenous; conditions: in vivo
How it was run: (§2)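 Fasted SD rats (n = 3, 290–260 g) given 1 mg/kg iv, dosing solution 1 mg/ml in 30% DMSO/5% glucose. Blood sampled at 0.25, 0.5, 1, 2, 4, 6 and 8 h. Plasma (0.1 ml) mixed with MeOH/HClO4 (500:1, 0.2 ml), centrifuged 12,000 rpm for 5 min and filtered. Plasma PK parameters derived from these samples.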

[5] = Ratio of drug level in brain to plasma in Sprague-Dawley rat at 1 mg/kg, iv after 0.5 hr; assay type: ADME, organism-based; set-up: dose 1 mg/kg, route intravenous; conditions: read-out: BPR
How it was run: (§3)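 SD rats (n = 3, fasted) given 1 mg/kg iv in 30% DMSO/5% glucose. Brain and blood taken at 0.5 and 2 h. Brain homogenized (20% saline). Brain homogenate or plasma (0.1 ml) treated with MeOH/HClO4 (500:1, 0.2 ml), centrifuged 12,000 rpm for 5 min, filtered. Brain-to-plasma concentration ratio calculated.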

[6] = Half life in Sprague-Dawley rat at 1 mg/kg, iv; assay type: ADME, organism-based; set-up: dose 1 mg/kg, route intravenous; conditions: in vivo; how it was run: as §2
[7] = AUC in Sprague-Dawley rat at 1 mg/kg, iv; assay type: ADME, organism-based; set-up: dose 1 mg/kg, route intravenous; conditions: plasma; how it was run: as §2
[8] = Volume of distribution at steady state in Sprague-Dawley rat at 1 mg/kg, iv; assay type: ADME, organism-based; set-up: dose 1 mg/kg, route intravenous; conditions: in vivo, read-out: Vdss; how it was run: as §2
[9] = Oral bioavailability in Sprague-Dawley rat at 5 mg/kg; assay type: ADME, organism-based; conditions: in vivo; how it was run: as §1
[10] = system: Cerebral cortex; experiment: Protective effect against glutamate-induced neurotoxicity in fetal rat cerebral cortex after 24 hrs; assay type: functional, tissue-based
How it was run: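 Wistar fetal rat cortical neurons (E17–19) grown on polyethyleneimine-coated coverslips, 10 µM cytosine arabinoside added from day 6, used at 11–15 DIV. Exposed to 500 µM Glu for 10 min; compound present 1 h before, during and 24 h after. Viability by trypan blue exclusion, >200 cells per coverslip, five coverslips, mean ± SEM.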

[11] = Tmax in Sprague-Dawley rat at 5 mg/kg, po; assay type: ADME, organism-based; set-up: dose 5 mg/kg, route oral; conditions: in vivo; how it was run: as §1
[12] = AUC in Sprague-Dawley rat at 5 mg/kg, po; assay type: ADME, organism-based; set-up: dose 5 mg/kg, route oral; conditions: plasma; how it was run: as §1
[13] = Ratio of drug level in brain to plasma in Sprague-Dawley rat at 1 mg/kg, iv after 2 hrs; assay type: ADME, organism-based; set-up: dose 1 mg/kg, route intravenous; conditions: read-out: BPR; how it was run: as §3

In the case of C[C@]12N[C@H](Cc3ccccc31)c1ccccc12, the Activity [1] is reported as “Active”.
Compound C[S@@+]([O-])C[C@H]1[C@H]2CC[C@@]3(CC[C@H]4[C@@](C)(CCC[C@]4(C)C(=O)O)[C@@H]3C2)[C@@H]1O [SEROFENDIC ACID B] has a Cmax [2] of 2050 ng/mL, a half-life [3] of 234 min and a clearance [4] of 6 mL/min/kg. The Kp at 0.5 h [5] was 0.021, the half-life [6] was 39 min and the AUC [7] was 2780 ng·h/mL. For the same compound, the Vd [8] was 0.33 L/kg, the bioavailability [9] was 41% and the Activity [10] was “Active”. The Tmax [11] was 19.8 min and the AUC [12] was 5640 ng·h/mL.
For COC(=O)[C@@]1(C)CCC[C@@]2(C)[C@@H]3C[C@@H]4CC[C@@]3(CC[C@@H]21)[C@H](O)[C@H]4C[S+](C)[O-] (stereo partly drawn) [SEROFENDIC ACID METHYLESTER], the clearance [4] was 14.7 mL/min/kg, the Kp at 0.5 h [5] was 2.2 and the half-life [6] was 33 min. It also gave an AUC [7] of 1440 ng·h/mL, a Vd [8] of 0.57 L/kg and a Kp at 2 h [13] of 2.21.
C[S@+]([O-])C[C@H]1[C@H]2CC[C@@]3(CC[C@H]4[C@@](C)(CCC[C@]4(C)C(=O)O)[C@@H]3C2)[C@@H]1O [SEROFENDIC ACID A] gave a clearance [4] of 8.67 mL/min/kg, a half-life [6] of 28.8 min and an AUC [7] of 1950 ng·h/mL. For the same compound, the Vd [8] was 0.33 L/kg and the Activity [10] was “Active”.
